Laboratory results taken from ChEMBL document CHEMBL2424620, “β2-Adrenoceptor agonists in the regulation of mitochondrial biogenesis” (Bioorg Med Chem Lett, 2013).
Active and inactive are the calls of the source. The rule behind the calls is not given here.

Legend:
RPT [1] = experiment: Induction of Mitochondrial biogenesis in rabbit RPT cells at 10 to 3000 nM after 24 hrs by FCCP-OCR assay relative to control; type: functional, cell-based; conditions: Oryctolagus cuniculus
How it was run: (§1)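 Primary cultures of rabbit renal proximal tubule cells, grown under improved conditions favouring aerobic respiration, were exposed to compound (10–3,000 nM) for 24 h. FCCP-uncoupled oxygen consumption rate was then read on a Seahorse XF-96. Plates included vehicle (DMSO <0.5%), SRT1720 10 μM positive control and blanks. Results are expressed as a ratio or percent fold change versus DMSO, mean ± s.e.m., N=4. A ratio >1.15 was classed as MB.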

RPT [2] = experiment: Induction of Mitochondrial biogenesis in rabbit RPT cells after 24 hrs by FCCP-OCR assay relative to control; type: functional, cell-based; conditions: Oryctolagus cuniculus; how it was run: as §1
[3] = target: Beta-2 adrenergic receptor (Homo sapiens, UniProt P07550); experiment: Binding affinity to beta-2 adrenergic receptor (unknown origin) at 1 to 10000 nM
Beta-2 adrenergic receptor, sequence (P07550 whole entry): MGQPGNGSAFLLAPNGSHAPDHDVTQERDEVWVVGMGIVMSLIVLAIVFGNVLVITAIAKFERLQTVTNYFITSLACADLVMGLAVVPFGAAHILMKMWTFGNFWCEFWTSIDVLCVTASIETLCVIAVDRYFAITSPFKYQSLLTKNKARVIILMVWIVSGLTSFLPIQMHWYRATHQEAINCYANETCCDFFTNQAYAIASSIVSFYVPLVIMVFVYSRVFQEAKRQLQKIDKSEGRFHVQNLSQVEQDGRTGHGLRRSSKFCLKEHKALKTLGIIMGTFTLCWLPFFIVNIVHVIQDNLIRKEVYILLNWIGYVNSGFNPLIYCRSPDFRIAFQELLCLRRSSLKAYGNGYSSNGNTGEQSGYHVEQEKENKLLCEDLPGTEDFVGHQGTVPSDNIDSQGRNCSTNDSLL

SMILES	Activity (RPT [1])	Activity (RPT [2])	Kd [3]
CC(C)(C)NCC(O)c1cc(Cl)c(N)c(Cl)c1 (stereo unspecified)	inactive	–	–
CC(C)(C)NCC(O)c1cc(O)cc(O)c1 (stereo unspecified)	–	Active	–
CC(C)NCC(O)c1ccc(O)c(O)c1 (stereo unspecified)	inactive	–	–
CC(Cc1ccc(O)cc1)NCC(O)c1cc(O)cc(O)c1 (stereo unspecified)	Active	–	–
CNCCC(Oc1ccccc1OC)c1ccccc1 (stereo unspecified)	Active	–	–
CNCC[C@@H](Oc1ccccc1C)c1ccccc1	Active	–	–
C[C@@H](NCCc1ccc(O)cc1)[C@@H](O)c1ccc(O)cc1 (relative stereo) [rel-RITODRINE]	–	Active	0.501 nM
CCC(NC1CCCC1)C(O)c1ccc(O)c(O)c1 (stereo unspecified) [CYCLOPENTYLBUTANEPHARINE]	–	Active	10 nM
CCC(NC(C)C)C(O)c1ccc(O)c(O)c1 (stereo unspecified) [ISOETHARINE]	inactive	–	1000 nM
CC(C)NCC(O)c1cc(O)cc(O)c1 (stereo unspecified) [METAPROTERENOL]	–	Active	501 nM
CCC(NC(C)C)C(O)c1ccc(O)c2[nH]c(=O)ccc12 (stereo unspecified) [PROCATEROL]	Active	–	79.4 nM
